In ChEMBL document CHEMBL1136118, “N- and C-terminal modifications of negamycin” (Bioorg Med Chem Lett, 2003):
≈ marks a conversion by molar mass, not a printed value.

Legend:
Format in all cases: functional
Escherichia coli [1] = experiment: In vitro antibacterial activity against Escherichia coli MG1655
Procedure, shortened: (§1)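 Broth microdilution MIC in Mueller–Hinton broth supplemented with 50% human serum; inoculum 5 × 10⁵ cfu/mL. MG1655 tolC is an efflux pump mutant.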

Escherichia coli [2] = experiment: Inhibitory activity against protein synthesis of Escherichia coli S30 by cell-free transcription/translation coupled assay
Procedure, shortened: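 Coupled transcription/translation in E. coli S30 extract with pGEMbgal DNA template; compounds preincubated with reaction mixture 10 min before template addition; after 1 h incubation ONPG added and β-galactosidase activity read at 420 nm.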

Escherichia coli [3] = experiment: In vitro antibacterial activity against Escherichia coli MG1655 tolC; procedure, shortened: as §1
Klebsiella pneumoniae = experiment: In vitro antibacterial activity against Klebsiella pneumoniae […]; procedure, shortened: as §1
Enterobacter cloacae = experiment: In vitro antibacterial activity against Enterobacter cloacae ATCC 35030; procedure, shortened: as §1
Streptococcus pneumoniae = experiment: In vitro antibacterial activity against Streptococcus pneumoniae VSPN1005; procedure, shortened: as §1
Pseudomonas aeruginosa = experiment: In vitro antibacterial activity against Pseudomonas aeruginosa PA013; procedure, shortened: as §1
Escherichia coli [4] = experiment: In vitro antibacterial activity against Escherichia coli ATCC 25922; procedure, shortened: as §1
Staphylococcus aureus = experiment: In vitro antibacterial activity against Staphylococcus aureus ATCC 25293; procedure, shortened: as §1
Mus musculus = experiment: In vivo efficacy in Escherichia coli murine septicemia model
Procedure, shortened: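 Mice infected ip with approximately 1 × 10⁵ cfu E. coli ATCC25922; compound given iv at 1 and 5 h post-infection; survival followed for 7 days; ED₅₀ calculated by non-linear regression.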

Row | Compound | MIC (Escherichia coli [1]) | IC50 (Escherichia coli [2]) | MIC (Escherichia coli [3]) | MIC (Klebsiella pneumoniae) | MIC (Enterobacter cloacae) | MIC (Streptococcus pneumoniae) | MIC (Pseudomonas aeruginosa) | MIC (Escherichia coli [4]) | MIC (Staphylococcus aureus) | ED50 (Mus musculus)
1 | CN(CP(=O)(O)O)NC(=O)C[C@H](N)C[C@@H](O)CN | > 256 mg/L | > 80 µM | > 256 mg/L | > 256 mg/L | > 256 mg/L | > 256 mg/L | > 256 mg/L | > 256 mg/L | > 256 mg/L | 
2 | CCCNC[C@H](O)C[C@@H](N)CC(=O)NN(C)CC(=O)O | > 256 mg/L | 20.3 µM | > 256 mg/L | > 256 mg/L | > 256 mg/L | > 256 mg/L | > 256 mg/L | > 256 mg/L | > 256 mg/L | 
3 | CN(CP(C)(=O)O)NC(=O)C[C@H](N)C[C@@H](O)CN | > 256 mg/L | > 80 µM | > 256 mg/L | > 256 mg/L | > 256 mg/L | > 256 mg/L | > 256 mg/L | > 256 mg/L | > 256 mg/L | 
4 | CC(C)C[C@H](N)C(=O)NC[C@H](O)C[C@@H](N)CC(=O)NN(C)CC(=O)O | 16 mg/L (≈ 44.3 µM) | 3.5 µM | 8 mg/L (≈ 22.1 µM) | 32 mg/L (≈ 88.5 µM) | 16 mg/L (≈ 44.3 µM) |  | 64 mg/L (≈ 177 µM) | 16 mg/L (≈ 44.3 µM) | 256 mg/L (≈ 708 µM) | 
5 | CN(CC(=O)O)NC(=O)C[C@H](N)C[C@@H](O)CN=C(N)N | > 256 mg/L | > 80 µM | 128 mg/L (≈ 441 µM) | > 256 mg/L | > 256 mg/L |  | > 256 mg/L | > 256 mg/L | > 256 mg/L | 
6 | CN(CC(=O)O)NC(=O)C[C@H](N)CC(O)CN1CCOCC1 (some centres undefined) | > 256 mg/L | > 80 µM | > 256 mg/L | > 256 mg/L | > 256 mg/L | > 256 mg/L | > 256 mg/L | > 256 mg/L | > 256 mg/L | 
7 | CCNC[C@H](O)C[C@@H](N)CC(=O)NN(C)CC(=O)O | 8 mg/L (≈ 29 µM) | 4.5 µM | 4 mg/L (≈ 14.5 µM) | 8 mg/L (≈ 29 µM) | 16 mg/L (≈ 57.9 µM) |  | 128 mg/L (≈ 463 µM) | 16 mg/L (≈ 57.9 µM) | > 256 mg/L | 
8 | NC[C@H](O)C[C@@H](N)CC(=O)NOCC(=O)O | > 256 mg/L | > 80 µM | > 256 mg/L | > 256 mg/L | > 256 mg/L | > 256 mg/L | > 256 mg/L | > 256 mg/L | > 256 mg/L | 
9 | CN(CC(=O)O)NC(=O)C[C@H](N)CC(O)CN1CCNCC1 (some centres undefined) | > 256 mg/L | > 80 µM | > 256 mg/L | > 256 mg/L | > 256 mg/L | > 256 mg/L | > 256 mg/L | > 256 mg/L | > 256 mg/L | 
10 | CN(Cc1nn[nH]n1)NC(=O)C[C@H](N)C[C@@H](O)CN | > 256 mg/L | > 80 µM | > 256 mg/L | > 256 mg/L | > 256 mg/L | > 256 mg/L | > 256 mg/L | > 256 mg/L | > 256 mg/L | 
11 | NC[C@H](O)C[C@@H](N)CC(=O)NN1CCC[C@H]1C(=O)O | > 256 mg/L | > 80 µM | > 256 mg/L | > 256 mg/L | > 256 mg/L | > 256 mg/L | > 256 mg/L | > 256 mg/L | > 256 mg/L | 
12 | CC(ONC(=O)C[C@H](N)C[C@@H](O)CN)C(=O)O (some centres undefined) | > 256 mg/L | > 80 µM | > 256 mg/L | > 256 mg/L | > 256 mg/L | > 256 mg/L | > 256 mg/L | > 256 mg/L | > 256 mg/L | 
13 | CN(CC(=O)O)NC(=O)C[C@H](N)C[C@H](O)CCN | > 256 mg/L | > 80 µM | > 256 mg/L | > 256 mg/L | > 256 mg/L | > 256 mg/L | > 256 mg/L | > 256 mg/L | > 256 mg/L | 
14 | CN(CC(=O)O)NC(=O)C[C@H](N)C[C@@H](O)CNCc1ccccc1 | 32 mg/L (≈ 94.6 µM) | 0.8 µM | 16 mg/L (≈ 47.3 µM) | 32 mg/L (≈ 94.6 µM) | 64 mg/L (≈ 189 µM) | 128 mg/L (≈ 378 µM) | > 128 mg/L | 64 mg/L (≈ 189 µM) | > 128 mg/L | 
15 | CN(CC(=O)O)NC(=O)C[C@H](N)C[C@H](O)CN | 128 mg/L (≈ 516 µM) | 23.4 µM | 32 mg/L (≈ 129 µM) | 64 mg/L (≈ 258 µM) | 128 mg/L (≈ 516 µM) |  | > 512 mg/L | 128 mg/L (≈ 516 µM) | 512 mg/L (≈ 2060 µM) | 
16 | CN(CC(=O)O)NC(=O)C[C@H](N)CC(O)CN1CC[C@H](N)C1 (some centres undefined) | > 256 mg/L | > 80 µM | > 256 mg/L | > 256 mg/L | > 256 mg/L | > 256 mg/L | > 256 mg/L | > 256 mg/L | > 256 mg/L | 
17 | CN(CC(=O)O)NC(=O)C[C@H](N)C[C@@H](O)CNC(N)=O | > 256 mg/L | > 80 µM | > 256 mg/L | > 256 mg/L | > 256 mg/L |  | > 256 mg/L | > 256 mg/L | > 256 mg/L | 
18 | CN(CC(=O)O)NC(=O)C[C@H](N)C[C@@H](O)CCN | > 256 mg/L | > 80 µM | > 256 mg/L | > 256 mg/L | > 256 mg/L | > 256 mg/L | > 256 mg/L | > 256 mg/L | > 256 mg/L | 
19 | CNC[C@H](O)C[C@@H](N)CC(=O)NN(C)CC(=O)O | 8 mg/L (≈ 30.5 µM) | 2.3 µM | 4 mg/L (≈ 15.2 µM) | 4 mg/L (≈ 15.2 µM) | 16 mg/L (≈ 61 µM) | 256 mg/L (≈ 976 µM) | 128 mg/L (≈ 488 µM) | 16 mg/L (≈ 61 µM) | 128 mg/L (≈ 488 µM) | 16.3 mg/kg
20 | NC[C@H](O)C[C@@H](N)CC(=O)NN1CCC[C@@H]1C(=O)O | > 256 mg/L | > 80 µM | > 256 mg/L | > 256 mg/L | > 256 mg/L | > 256 mg/L | > 256 mg/L | > 256 mg/L | > 256 mg/L | 
21 | CN(CC(=O)O)NC(=O)C[C@H](N)CC(O)CN1CC[C@@H](N)C1 (some centres undefined) | > 256 mg/L | > 80 µM | > 256 mg/L | > 256 mg/L | > 256 mg/L | > 256 mg/L | > 256 mg/L | > 256 mg/L | > 256 mg/L | 
22 | CC(C)CCCNC[C@H](O)C[C@@H](N)CC(=O)NN(C)CC(=O)O | > 256 mg/L | > 80 µM | > 256 mg/L | > 256 mg/L | > 256 mg/L | > 256 mg/L | > 256 mg/L | > 256 mg/L | > 256 mg/L | 
23 | CN(CC(=O)O)NC(=O)C[C@H](N)C[C@@H](O)CN [NEGAMYCIN] | 4 mg/L (≈ 16.1 µM) | 1 µM | 2 mg/L (≈ 8.06 µM) | 2 mg/L (≈ 8.06 µM) | 8 mg/L (≈ 32.2 µM) | 32 mg/L (≈ 129 µM) | 32 mg/L (≈ 129 µM) | 4 mg/L (≈ 16.1 µM) | 32 mg/L (≈ 129 µM) | 5.1 mg/kg
